A selection: hits, their analogues and other compounds. The true share with any hit is near 3.3%.
C2C12 statin: suppressors of simvastatin-induced myotoxicity in C2C12 myotubes | ATP luminescence, 48 h; scaled: DMSO 0, geranylgeraniol control 100 | rescue of ATP level, % at 7.49 µM | 0.78% of 330,000 active | AID 602340;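 active = mean ATP rescue above about 67%, or every replicate alone reaching that limit, limit read from the data, passing the limit was not always enough; inconclusive = no clear call, values can overlap the other calls; inactive = mean under the limit and some replicate under it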;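 note: myotubes were challenged with 10 µM simvastatin during compound exposure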
E-selectin induc: E-selectin induction on HUVECs | P16581 | HUVEC E-selectin immunofluorescence imaging; normalized: neutral wells 0, TNF-alpha wells 100 | activation, % at 7.58 µM | 0.37% of 260,000 active | AID 686992;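 active = mean E-selectin-positive cell signal at least 10% of the positive control, reached in at least 60% of replicates, without over 20% cell loss; inconclusive = no rule given, readout overlaps actives, possibly toxicity-flagged; inactive = the rest, including those meeting only one limit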
Target sequence (P16581 whole entry, looked up): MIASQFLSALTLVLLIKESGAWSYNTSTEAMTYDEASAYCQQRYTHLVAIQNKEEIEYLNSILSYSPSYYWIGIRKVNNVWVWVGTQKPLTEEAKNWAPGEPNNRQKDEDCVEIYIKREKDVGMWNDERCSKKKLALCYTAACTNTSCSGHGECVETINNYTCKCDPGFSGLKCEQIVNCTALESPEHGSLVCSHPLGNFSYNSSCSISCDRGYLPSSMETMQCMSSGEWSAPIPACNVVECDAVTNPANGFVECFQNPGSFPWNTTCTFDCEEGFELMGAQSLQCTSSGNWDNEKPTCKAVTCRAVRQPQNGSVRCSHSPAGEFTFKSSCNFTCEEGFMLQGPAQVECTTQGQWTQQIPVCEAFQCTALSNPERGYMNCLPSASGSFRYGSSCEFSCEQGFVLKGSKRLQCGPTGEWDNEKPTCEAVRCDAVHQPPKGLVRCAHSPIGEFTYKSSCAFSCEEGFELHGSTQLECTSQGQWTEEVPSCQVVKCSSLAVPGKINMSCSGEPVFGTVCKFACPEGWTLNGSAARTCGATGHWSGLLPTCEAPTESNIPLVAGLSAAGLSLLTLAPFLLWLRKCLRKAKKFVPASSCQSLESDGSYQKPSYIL
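System: HUVEC / Compound: single concentration / Signal: immunofluorescence imaging / Read-out: percent E-selectin-positive cells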
PglD DTNB: PglD (C. jejuni) enzyme inhibition; purified PglD enzyme, DTNB colorimetric CoA detection; inhibition, % at 12.5 µM; 0.098% of 360,000 active; AID 602405; in the data active = inhibition above about 16%, passing the limit was not always enough; inconclusive = no clear call, values can overlap the other calls
FGF22 binding: FGF22 (human) thermal shift binding. recombinant FGF22 thermal shift, SYPRO orange fluorescence; percent of sucrose octasulfate shift, DMSO zero. activity (Tm shift, normalised), % at 9.99 µM. 1.5% of 340,000 active. AID 651658;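 active = mean Tm shift, scaled 0 neutral to 100 positive control, at about 1.3% or above, every replicate too, limit read from the data; inconclusive = no clear call, values can overlap the other calls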
DENV2 CPE rescue: inhibitors of DENV2 cytopathic effect | DENV2-infected cells, cytopathic effect rescue, plate reader | CPE inhibition, % at 9.99 µM | 1.7% of 350,000 active | AID 651640; in the data active = CPE inhibition above about 20%, passing the limit was not always enough; inconclusive = no clear call, values can overlap the other calls; tested in BHK-21 cells;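 note: 0% = median of neutral control wells and 100% = median of positive control wells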
Xi reactivation: reactivates the inactive X chromosome in mouse fibroblasts; XiGFP mouse fibroblasts, % GFP-positive cells imaging, 3 d; cells co-treated with 5-aza-dC sensitizer; scaled so ellipticine positive control = 100%; 0.055% of 360,000 active; AID 743238; activation, % at 7.58 µM;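 active = mean normalized replicate activation at least 10% and every replicate at or above 10%; inconclusive = only one of the two criteria met; inactive = mean below 10% and not all replicates reach 10%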;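 note: 0% = median of on-plate neutral control wells and 100% = ellipticine 6 µM median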
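Assay system – SV40-immortalized XiGFP fibroblast cells, line 68-5-11 · Buffer or medium – DMEM supplemented with 5-aza-dC as sensitizing agent · Dosing – one concentration, pinned · Benchmarks – positive control ellipticine, 6 µM final · Times – 3 days compound exposure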
An asterisk follows results filed as active; ? = inconclusive; · = no result shown.

SMILES	C2C12 statin	E-selectin induc	PglD DTNB	FGF22 binding	DENV2 CPE rescue	Xi reactivation
C1CCC2CCCCC2C1 (centres undefined)	1	·	5	0	33*	·
NC(=S)/N=C/c1c(O)[nH]c(=O)[nH]c1=O	·	·	·	43*	-1	0
CNCCc1ccc(OC)c(OC)c1	1	·	0	0	51*	·
COc1ccc(C[C@H]2NC[C@H](O)[C@H]2OC(C)=O)cc1	79*	-2	0	0	-12	0
Cn1c(=O)cc(OCCCC(=O)N2CCC3(CC2)OCCO3)c2ccccc21	·	·	1	·	·	·
COC(=O)[C@@H]1[C@@H](CO)[C@@H]2Cn3c(ccc(-c4ccccc4)c3=O)[C@H]1N2CCc1ccccc1	4	0	2	0	5	1
CC/C=C/CC(=O)N[C@@H](c1ccccc1)[C@@H](O)C(=O)O[C@H]1C[C@@]2(O)[C@@H](OC(=O)c3ccccc3)C3[C@](C)(C(=O)[C@H](OC(C)=O)C(=C1C)C2(C)C)[C@@H](O)C[C@H]1OC[C@@]31OC(C)=O (some centres undefined)	-5	·	-2	0	28*	·
CN(C)CC#Cc1ccc([C@H]2[C@@H](CO)N3CCCCN(C(=O)Cc4ccccn4)C[C@H]23)cc1	·	0	1	0	30*	0
CN(C)CC#Cc1ccc([C@@H]2[C@@H](CO)N3CCCCN(C(=O)Cc4ccccn4)C[C@@H]23)cc1	·	0	0	0	-12	0
COC(=O)C1=C(c2ccc(Cl)c(C(F)(F)F)c2)C[C@@H]2CC[C@H]1N2C(=O)NCC1CC1	4	0	-1	0	-3	0
COc1ccc(C(C)=O)cc1Cc1c(O)[nH]c(=S)[nH]c1=O	103*	0	1	0	-3	0
C=CCc1ccc2c(c1)OCO2	·	·	·	0	93*	·
O=C(Cc1ccccn1)N1CCCCN2[C@H](C1)[C@@H](c1ccc(-c3ccccc3)cc1)[C@@H]2CO	·	1	1	0	21*	0
C=C[C@H]1CN2CC[C@H]1C[C@H]2[C@H](O)c1ccnc2ccccc12	6	0	1	0	14	0
C=CC1CN2CCC1C[C@@H]2CO (some centres undefined)	·	·	·	0	20*	·
COc1ccccc1C1=NCc2nnc(C)n2-c2ccc(Cl)cc21	·	·	·	·	·	0
COc1cccc(C2(O)CCN(CC(=O)Nc3nc(C)cs3)CC2)c1	·	0	·	43*	2	0
Cc1ccc(OC(F)F)c(N2C(=O)C3C4CCC(O4)C3C2=O)c1 (centres undefined)	-12	35*	-1	0	-9	0
COC(=O)[C@@H]1[C@@H](CO)[C@@H]2Cn3c(ccc(-c4ccncc4)c3=O)[C@H]1N2CCc1ccccc1	-14	0	-1	0	107*	0
CCOP(=O)(OCC)c1cccc(OP(=O)(c2cccc([N+](=O)[O-])c2)c2cccc([N+](=O)[O-])c2)c1	·	·	2	0	3	0
CC(C)N=C(NC(C)C)N1CC1	2	0	-7	43*	-6	0
Cc1ccc(N2C(=O)NC(=O)C(CCc3ccccn3)(Cc3cccc(Cl)c3Cl)C2=O)cc1 (centres undefined)	·	·	-5	·	·	0
Cc1ccc(N)c(C)c1	8	·	1	0	82*	·
O=C1NC2C(=CC(O)C(O)C2O)c2cc3c(c(O)c21)OCO3 (centres undefined)	·	0	·	0	88*	0
CN1CCN(C(=O)CN=[N+]=[N-])CC1	·	·	·	0	1	·
SMILES	C2C12 statin	E-selectin induc	PglD DTNB	FGF22 binding	DENV2 CPE rescue	Xi reactivation
O=C1NC(=O)C(CCc2ccncc2)(CCc2ccccn2)C(=O)N1c1ccc(Br)cc1 (centres undefined)	·	·	·	43*	5	0
COC(=O)[C@@H]1[C@@H](CO)[C@@H]2Cn3c(ccc(/C=C/c4ccccc4)c3=O)[C@H]1N2C(=O)C1CCC1	-7	0	5	0	-3	0
C=CCN1[C@@H]2CN(CC(F)(F)F)C[C@H]1C2c1ccc(Br)cc1 (some centres undefined)	·	·	·	·	·	0
C[C@H]1C[C@@H](C)C(=O)[C@@H]([C@H](O)CC2CC(=O)NC(=O)C2)C1	171*	·	0	0	124*	·
C[C@H](CO)N1C[C@H](C)[C@H](CN(C)C(=O)Oc2cccc3ccccc23)OCc2cn(nn2)CCCC1=O	6	0	·	·	·	0
C/C=C/c1ccc(C2[C@@H]3CN(Cc4cocn4)C[C@H]2N3)cc1 (some centres undefined)	·	0	·	·	20	0
CC#CP(=O)(OC)C(O)(CF)c1ccccc1 (centres undefined)	105*	·	6	·	1	0
CC(=O)NC1CC2CCC(C1)N2 (centres undefined)	4	·	5	·	·	·
Cn1cnc([N+](=O)[O-])c1Sc1ccc([N+](=O)[O-])cc1	·	-5	4	43*	-4	0
N#Cc1cccc(-c2ccc([C@H]3[C@@H](CO)N4CCCCN(C(=O)Cc5ccccc5)C[C@H]34)cc2)c1	·	-1	3	0	27*	0
COC(=O)[C@H]1[C@H](CO)[C@H]2Cn3c(ccc(C4=CCCCC4)c3=O)[C@@H]1N2CCc1ccccc1	-143	0	0	0	-12	1
C[N+]1(C)C2CCC1CC(OC(=O)C(CO)c1ccccc1)C2 (centres undefined)	·	0	-1	43*	9	0
COC(=O)C1=C(c2ccc(Cl)c(C(F)(F)F)c2)C[C@@H]2CC[C@H]1N2C(=O)NCc1cc(C)oc1C(F)(F)F	-25	0	-1	0	25*	-1
COc1ccc(OC(=O)N(C)C[C@H]2OCc3ccccc3-c3c(n(C)c4ccccc34)C(=O)N([C@H](C)CO)C[C@H]2C)cc1	·	0	·	·	7	0
N#CC1(c2ccccc2)CCN(C2CC(=O)N(c3ccc4c(c3)OCO4)C2=O)CC1 (centres undefined)	·	·	·	44*	3	0
CCCC#Cc1ccc([C@@H]2[C@@H](CO)N3CCCCN(C(=O)Cc4ccccn4)C[C@@H]23)cc1	·	0	3	0	-1	0
CC1(C)C2([N+](=O)[O-])CN3CC1([N+](=O)[O-])CN(C2)C3c1cccnc1 (centres undefined)	0	2	·	0	0	0
O=C(Cc1cccnc1)N1CCCCN2[C@H](C1)[C@H](c1ccc(C#CC3(O)CCCC3)cc1)[C@@H]2CO	14	0	2	0	25*	0
Oc1cccc2nc3ccccc3nc12	-4	·	-1	0	111*	·

High-throughput results from PubChem.
